# Screening results deposited in PubChem BioAssay by several laboratories.
# PvdQ inh: P. aeruginosa PvdQ acylase inhibition; purified PvdQ acylase, fluorescence plate reader; inhibition, % at 10 µM; 0.063% of 340,000 active; AID 488965; in the data active = inhibition above about 30%, passing the limit was not always enough;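 also: 0% = vehicle neutral wells and 100% = reference inhibitor wells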
# CHOP UPR activ: apoptotic UPR (CHOP) activation; CHO-CHOP luciferase reporter, luminescence; percent of tunicamycin response over DMSO baseline; activation, % at 10 µM; 0.34% of 330,000 active; AID 449763;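 active = at 10 µM dose, activation of 40% or more, normalized to positive control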;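 also: 100% = tunicamycin at 10 µg/mL and 0% = DMSO alone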
#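 Test system: CHO CHOP reporter cells. Input: 500 CHO-CHOP cells per well. Medium: F12 with 10% FBS. Technique: luciferase luminescence. Measure: percent activation relative to tunicamycin control. Dosing: 10 µM compound, 0.5% DMSO. Timing: 16-18 h cell attachment, then 6 h compound exposure, 37 °C.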
# XBP1 UPR activ: activators of adaptive arm of unfolded protein response (XBP1). CHO-XBP1 luciferase reporter, IRE1-XBP1 UPR activation, luminescence; percent of tunicamycin response, DMSO as zero. activation, % at 20 µM. 0.33% of 330,000 active;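 active = versus positive control, 20 µM dose yields 30% or more activation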;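 also: 100% = tunicamycin at 10 µg/mL and 0% = DMSO only wells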
#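 Material: CHO-XBP1 cells stably carrying IRE1-XBP1-driven luciferase reporter / Amount: 1000 cells per well / Compound: 20 µM, 1% DMSO / Times: 6 h treatment, 37 °C / Detection: luciferase luminescence / Measure: % activation of reporter signal versus tunicamycin and DMSO controls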
# CHOP inhibitor: blocks CHOP induction under ER stress | CHO-K1 CHOP-promoter luciferase, tunicamycin-induced, 15-18 h | inhibition, % at 10 µM | 3.8% of 220,000 active;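 active = compounds that reduced the stress-induced luciferase reporter signal by more than about 70% of percent inhibition, limit read from the data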;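 also: 0% = tunicamycin plus vehicle and 100% = wells without tunicamycin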
# * hit, by the source's call; x = not tested or not shown. The full list was thinned out, with hits kept by preference.
SMILES,PvdQ inh,CHOP UPR activ,XBP1 UPR activ,CHOP inhibitor
O=C(Cn1c2ccc(F)cc2c2nc3n(c(=O)c21)CCS3)Nc1ccccc1C(F)(F)F,-14,0,-1,78*
CN1CCN(S(=O)(=O)c2cc([N+](=O)[O-])ccc2N/N=C/c2ccc(Cl)cc2)CC1,-5,4,8,67
Oc1ccc(NCc2ccccc2OCc2ccccc2F)cc1,-2,3,9,85*
CCOc1ccccc1OCC(O)CNC (stereo not given),4,1,0,72*
N#C/C(=C\c1ccc(Cl)cc1)c1nc2ncccc2[nH]1,7,4,11,-48
C/C(=N/NC(=O)CNc1ccc(Cl)cc1C)c1ccc(C)cc1,-10,-2,1,87*
CC(C)CCn1c(SCCc2ccccc2)nc2c1c(=O)[nH]c(=O)n2C,-7,-1,0,75*
O=C(NCCN1C(=O)S/C(=C\c2ccc(Cl)c(Cl)c2)C1=O)C1COc2ccccc2O1 (stereo not given),-15,-1,-1,52
O=C(NC(Nc1ncc(S(=O)(=O)c2ccc([N+](=O)[O-])cc2)s1)(C(F)(F)F)C(F)(F)F)c1ccc(Cl)cc1,-4,6,5,88*
COc1ccc(Nc2nc(Cl)nc(Nc3ccc(OC)cc3)n2)cc1,5,1,1,71*
O=S(=O)(c1cc(F)ccc1F)N1CCN(c2ncccn2)CC1,2,2,-5,x
CNC(=S)NNC(=O)c1cn(C)nc1C,12,0,0,29
COc1ccc(NC2=CC(c3ccc(F)cc3)N(c3ccc(OC)cc3)C2=O)cc1 (stereo not given),5,4,1,82*
CCOc1ccccc1Oc1cn[nH]c1-c1ccc(OCC(=O)NN)cc1O,23,-1,-3,x
CC1=C/C(=C(\c2cc(C)c(O)c(Br)c2)c2ccccc2S(=O)(=O)O)C=C(Br)C1=O,-5,-3,-4,x
C=CCNC(=S)NNC(=O)c1cc(O)ccc1O,6,0,-3,-17
CCO[C@H]1c2c(ccc3ccc(=O)oc23)OC(C)(C)[C@H]1O,-13,0,1,x
O=C1NN(c2ccccc2)C(=O)/C1=C/c1cccs1,x,28,31*,-19
O=c1cc2c(nn1Cc1ccc(Cl)cc1)-c1ccccc1CC2,2,0,-3,88*
Cc1ccc(-n2ncc3c(=O)n(CC(=O)N4CCN(c5ccccc5)CC4)cnc32)cc1,-16,0,-2,82*
O=C(NCc1ccco1)c1cc2n(n1)C(C(F)(F)F)CC(c1ccc(Cl)c(Cl)c1)N2 (stereo not given),-5,0,4,88*
CCC/C=N/NC(=O)c1cccc(Br)c1,-7,-1,-1,4
Cc1cccc(NC(=S)NC2CCN(Cc3ccccc3)CC2)c1C,10,1,-4,1
COc1ccc(C(=O)NC(NC(=O)c2ccc(OC)c(OC)c2)c2ccccc2F)cc1OC,-9,-1,-1,-10
N#CC(c1ccccc1)c1cccc(Cl)n1 (stereo not given),103*,-1,-1,13
SMILES,PvdQ inh,CHOP UPR activ,XBP1 UPR activ,CHOP inhibitor
O=C(CC1CCCCC1)OCn1nnc2ccccc2c1=O,4,-1,-1,82*
O=c1cc(NS(=O)(=O)c2ccccc2)nc(SCc2c(Cl)cccc2Cl)[nH]1,1,5,-2,80*
CCOc1ccc(S(=O)(=O)N(CC(=O)Nc2cc(C)on2)Cc2ccccc2Cl)cc1,-2,-1,-2,73*
O=C(N/N=C\c1ccc(Cl)cc1)C1=NOC2COC3(CCN(c4ccc([N+](=O)[O-])cc4)CC3)OCC12 (stereo not given),9,5,4,69
O=c1cc(NS(=O)(=O)c2ccccc2)nc(SCc2ccccc2Cl)[nH]1,-4,-2,-3,26
CC(C)(C)NC(=O)NC(=O)CSc1cccc(C(F)(F)F)c1,-12,-2,-2,90*
CSc1ccccc1NC(=O)c1csc(C)c1,5,3,0,x
O=C(CSCc1ccco1)N1CCc2ccccc21,86*,3,-5,x
COc1cc(C(=O)NC2CCCCC2)ccc1OCc1ccc(Cl)cc1Cl,-1,2,2,85*
COc1cccc(C(=O)/C=C/Nc2ccc(S(=O)(=O)Nc3nc(C)cc(C)n3)cc2)c1,-13,0,-6,11
C=C(C)C1CC=C(C)/C(=N/NC(=O)c2ccc(NC(=O)CCC)cc2)C1 (stereo not given),7,-1,-2,19
CN(C(=O)c1cc2nc(-c3ccco3)cc(C(F)(F)F)n2n1)C1CCCCC1,-2,-1,3,93*
CN1c2ccccc2C(C)(C)[C@]12C=Cc1cc(O)ccc1O2,-17,-1,2,95*
Cc1cc(N/N=C/c2ccccc2O)nc(-c2ccccc2O)n1,-10,4,4,75*
CN(C)CCN(CC1CCCN(Cc2ccccc2F)C1)C(=O)c1ccc(F)cc1 (stereo not given),-5,1,1,x
CCOc1cc(/C=C2\SC(=O)N(c3ccc(O)cc3)C2=O)ccc1O,-3,2,1,22
COc1cc2ccccc2cc1-c1nnc(COc2ccccc2)o1,-20,0,0,82*
Cc1ccsc1C(=O)NNC(=O)CCN1CCN(c2ccccc2)CC1,12,2,1,x
O=C(NCc1nnnn1-c1ccc(F)c(F)c1)c1ccc2c(c1)OCO2,-10,1,0,x
CC[C@@]1(C(=O)OC)N[C@H](CN(C)S(=O)(=O)c2ccc(OC)cc2)[C@@H]2C(=O)N(C)C(=O)[C@@H]21,-7,0,0,x
Cc1ccc(NC2=NCC(Cc3ccc(Br)cc3)S2)cc1 (stereo not given),-7,-2,3,74*
C=CCn1c(SCC(=O)c2c(N)n(C)c(=O)n(C)c2=O)nnc1-c1ccccc1F,-6,0,3,2
Cc1c(CCO)c(=O)n2c([nH]c3ccccc32)c1C#N,-12,-2,-5,x
CCCSC1=N/C(=C\c2ccc3c(c2)OCO3)C(=O)S1,2,-1,3,57
Cc1nnsc1S(=O)c1ccc(F)cc1 (stereo not given),-3,-1,-9,x
SMILES,PvdQ inh,CHOP UPR activ,XBP1 UPR activ,CHOP inhibitor
CCOC(=O)c1cc(-c2ccc(Cl)cc2)nc2c1c(=O)[nH]c(=O)n2CCOC,-7,-2,1,78*
CCC(C(=O)N1CCOCC1)n1nc(C)c2c(C)n(-c3ccccc3)nc2c1=O (stereo not given),-11,2,-4,x
NC(=O)CSc1nnc(-c2ccccc2)c(-c2ccccc2)n1,-15,-1,2,x
O=C(/C=C/c1ccccc1)N1c2ccccc2Sc2ccc(C(F)(F)F)cc21,12,0,-3,70*
Cc1nn(Cc2c(Cl)cccc2Cl)c(Cl)c1/C=C/C(=O)OCC(=O)NCC(F)(F)F,-6,-3,4,75*
COc1ccc(N=C(C)C2=C(O)CSC2=O)cc1,44*,11,-3,13
Cc1cc2ncn(C(=O)c3c(-c4ccccc4)noc3C)c2cc1C,-3,0,-3,72*
CCOC(=O)c1sc(NC(=O)CN2C(=O)c3cccc4cccc(c34)C2=O)nc1C,0,0,-4,16
COc1ccc(C(=O)NCCCc2ccccc2)cc1OC,-13,4,-1,x
